What was measured:
[1] = molecular target: Bromodomain-containing protein 4 (Homo sapiens, UniProt O60885); assay: Binding affinity to 5FW-labeled BRD4 bromodomain 1 (unknown origin) expressed in Escherichia coli BL21(DE3) by PrOF NMR spectroscopic analysis
How it was run: (§1)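 BrdT samples also contain 3 mM DTT. Spectra recorded with compound present and absent at 500 MHz, 90° flip angle, 0.7 s relaxation delay, 0.1 s acquisition, 500 transients. The read-out is broadening or shift of the binding-pocket Trp resonance.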

[2] = molecular target: Nucleosome-remodeling factor subunit BPTF (Homo sapiens, UniProt Q12830); assay: Binding affinity to 5FW-labeled BPTF (unknown origin) by PrOF NMR spectroscopic analysis; how it was run: as §1
[3] = molecular target: T1, Bromodomain testis-specific protein (Homo sapiens, UniProt Q58F21); assay: Binding affinity to 5FW-labeled BRDT bromodomain 1 residue (unknown origin) expressed in Escherichia coli BL21(DE3) by PrOF NMR spectroscopic analysis
[4] = molecular target: T1, Bromodomain testis-specific protein; assay: Binding affinity to 5FW-labeled BRDT bromodomain 1 W50 residue (unknown origin) expressed in Escherichia coli BL21(DE3) by PrOF NMR spectroscopic analysis
How it was run: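 5FW-BrdT(1) at 40–50 μM in 50 mM Tris, 100 mM NaCl, 3 mM DTT, pH 7.4, 5% D2O. The pocket Trp resonance is followed for broadening and for a new upfield peak as ligand is titrated.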

Kd [1]: 660 µM
Kd [2]: 6800 µM
Kd [3]: 1500 µM
Kd [4]: 1500 µM
SMILES: CCn1c(N)cc(=O)[nH]c1=O
